Experimental data from article PMC2597579 (Neuroscience letters, 2008).
Like-named read-outs stand apart in the source and are kept apart here.

What was measured:
[1] = biological target: T1, α1β2γ2s GABAA receptor (rat subunits expressed in Xenopus laevis oocytes) (Rattus norvegicus, UniProt P18508+P62813+P63138); assay type: cell-based
GABAA receptor = settings: cited from earlier work
[2] = biological target: T1, α1β2γ2s GABAA receptor (rat subunits expressed in Xenopus laevis oocytes); assay type: cell-based; remark: listed apart in the source
Method in brief: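 Rat α1, β2, γ2S cRNAs injected 1:1:1 into defolliculated stage IV–V Xenopus laevis oocytes, kept 2–3 days at 18°C. Two-electrode voltage clamp at −60 mV, room temperature, Ca-free frog Ringer's pH 7.5. […] Percent change from control peak; t-test.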

GABAA receptors = settings: ref Wan et al. [39], cited from earlier work
α4β3γ1 GABAA receptor = settings: insulin, α4β3γ1 isoform; ref [40]; cited from earlier work

T1 sequence (P62813 28-455): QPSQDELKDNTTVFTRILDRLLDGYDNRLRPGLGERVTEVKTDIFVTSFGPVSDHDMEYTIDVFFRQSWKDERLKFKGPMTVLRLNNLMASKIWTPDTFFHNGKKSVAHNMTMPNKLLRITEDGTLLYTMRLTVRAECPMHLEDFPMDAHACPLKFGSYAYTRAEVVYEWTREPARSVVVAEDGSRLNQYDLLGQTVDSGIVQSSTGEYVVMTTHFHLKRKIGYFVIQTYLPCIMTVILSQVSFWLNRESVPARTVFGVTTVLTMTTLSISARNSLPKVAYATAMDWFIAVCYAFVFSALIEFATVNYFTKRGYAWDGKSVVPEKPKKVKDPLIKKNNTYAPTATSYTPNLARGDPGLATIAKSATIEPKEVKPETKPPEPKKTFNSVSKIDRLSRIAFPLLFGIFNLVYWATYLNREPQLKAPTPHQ
T1 sequence (P63138 26-474): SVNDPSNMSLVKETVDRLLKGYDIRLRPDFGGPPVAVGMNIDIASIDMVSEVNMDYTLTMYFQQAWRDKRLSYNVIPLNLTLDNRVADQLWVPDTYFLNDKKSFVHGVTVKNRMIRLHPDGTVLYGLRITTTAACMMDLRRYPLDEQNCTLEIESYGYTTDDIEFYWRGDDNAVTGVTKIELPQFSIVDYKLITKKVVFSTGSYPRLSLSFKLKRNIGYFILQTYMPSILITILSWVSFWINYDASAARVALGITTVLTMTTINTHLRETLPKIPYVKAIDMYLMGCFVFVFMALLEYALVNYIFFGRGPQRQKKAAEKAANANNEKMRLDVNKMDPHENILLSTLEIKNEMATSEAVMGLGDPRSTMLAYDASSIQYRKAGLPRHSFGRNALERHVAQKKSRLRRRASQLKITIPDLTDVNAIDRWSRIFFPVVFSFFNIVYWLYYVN
T1 sequence (P18508 39-466): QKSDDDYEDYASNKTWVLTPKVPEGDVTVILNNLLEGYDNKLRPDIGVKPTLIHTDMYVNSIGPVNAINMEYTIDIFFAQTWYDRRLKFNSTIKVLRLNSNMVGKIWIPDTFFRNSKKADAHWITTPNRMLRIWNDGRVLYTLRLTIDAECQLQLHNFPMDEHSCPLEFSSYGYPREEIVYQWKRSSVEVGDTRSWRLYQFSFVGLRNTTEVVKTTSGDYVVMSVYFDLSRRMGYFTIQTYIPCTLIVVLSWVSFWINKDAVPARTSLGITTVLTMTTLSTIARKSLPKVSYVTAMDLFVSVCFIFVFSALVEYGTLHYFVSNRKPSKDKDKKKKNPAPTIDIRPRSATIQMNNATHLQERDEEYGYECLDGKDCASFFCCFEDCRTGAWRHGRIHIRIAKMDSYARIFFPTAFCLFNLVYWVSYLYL

In the case of `NCCCC(=O)O` [GABA, γ-aminobutyric acid, reference compound], the “approximate EC30 of GABA” value ([1]; concentration used for insulin dose response) is reported as about 1 µM.

For `CN1CCc2cc3c(cc2[C@H]1[C@@H]1OC(=O)c2c1ccc1c2OCO1)OCO3` [bicuculline], the “type of GABAA antagonism” value (GABAA receptor; rightward shift in GABA EC50, no significant effect on maximal current, ref [2]) is given as “typical competitive inhibitor”.

For `c1ccc2c(c1)Cc1ccccc1-n1c-2nnc1N1CCNCC1` [pitrazepin], the “type of GABAA antagonism” value (GABAA receptor; similar effects and shifts in GABA dose response curves, ref [14]) is given as “competitive inhibitors of the GABAA receptor”.

For `COc1c(O[C@@H]2O[C@H](CO)[C@@H](O)[C@H](O)[C@H]2O)cc2c(c1OC)-c1ccc(SC)c(=O)cc1[C@@H](NC(C)=O)CC2` [thiocolchicoside], the “type of GABAA antagonism” value (GABAA receptor; similar effects and shifts in GABA dose response curves, ref [11]) is listed as “competitive inhibitors of the GABAA receptor”.

For “insulin: pancreatic peptide hormone; bovine form (cat I-5500) from Sigma, dissolved in 0.1% acetic acid”, the “effect of insulin on GABA induced current” value ([2]; 1 nM insulin + 1 µM GABA) was “inhibits currents elicited by 1 µM GABA”, the “reversibility of the inhibitory effect of insulin” value ([2]; 1 nM insulin, then 1 µM GABA only) was “reversible” and the “saturating insulin concentration” value ([2]; 100 nM insulin) was “at or near saturating”. For the same compound, the “effect of insulin on GABA induced current” value ([2]; 100 nM insulin + 1 µM GABA) was “inhibits currents elicited by 1 µM GABA”, the “effect of insulin on GABA induced current” value ([2]; 100 nM insulin + 100 µM GABA) was “no significant effect” and the “percent change in GABA induced current” value ([2]; 100 nM insulin co-applied with 100 µM GABA (near saturating), not significant) was −0.33 ± 2.0%. The “inhibition of GABA induced current” value ([2]; insulin co-applied with low (EC30–50) concentrations of GABA) was “about 38%”, the “affinity of insulin for the GABA receptor” value ([2]; stated in discussion, from insulin dose response) was “nanomolar affinity for the GABA receptor” and the “maximal current with insulin, % of maximal” value ([1]; 100 nM insulin, GABA dose response 0.1 µM to 1 mM) was 99 ± 13%. The “incubation time required for potentiating effect” value (GABAA receptors; 500 nM insulin) was “at least 10 minutes”, the “insulin concentration required for potentiating effect” value (GABAA receptors; incubation at least 10 minutes) was 500 nM and the “type of inhibition” value (α4β3γ1 GABAA receptor) was “mixed type inhibition”.
